From ChEMBL document CHEMBL2046388, “Synthesis and biological evaluation of novel anticancer bivalent colchicine-tubulizine hybrids” (Bioorg Med Chem, 2012) come the findings set out here.

Activity calls are given as the source filed them. The rule behind the calls is not given here.

One data set relates to HBL-100. Briefly: Antiproliferative activity against human HBL100 after 72 hrs by MTT assay. In kind it is functional, cell-based. The following applies: HBL-100, 72 h.
The species named for data set [1] is Ovis aries. Briefly: Inhibition of sheep tubulin assembly assessed as half inhibitory molar ratio of compound to tubulin by DAPI fluorometric assay. The arrangement: unit not given here. A digest of the protocol:
(§1)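 Lamb brain tubulin (ammonium sulfate fractionation, ion-exchange chromatography; quantified at 275 nm) was polymerized at 37 °C, started by warming, with DAPI in 20 mM sodium phosphate, 1 mM EGTA, 10 mM MgCl2, 3.4 M glycerol, pH 6.5, with DMSO under 1%. DAPI fluorescence was followed over time, and % inhibition was plotted against the ligand:tubulin molar ratio. Run in triplicate.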

Data set [2] can be described thus: Lipophilicity, log D of the compound. The following applies: octanol/water. The data set is classed as physicochemical.
Data set [3] is filed under the species Ovis aries. Briefly: Inhibition of sheep tubulin polymerization at 1 to 30 uM by DAPI fluorometric assay. A digest of the protocol:
as §1

As for `COc1ccc(CNc2nc(NCCOC(=O)CCCCCCCCCCCCCCCc3cn(CCCCCC(=O)N[C@H]4CCc5cc(OC)c(OC)c(OC)c5-c5ccc(OC)c(=O)cc54)nn3)nc(NCc3ccc(OC)cc3)n2)cc1`, it took 599 nM to reach half-maximal inhibition with HBL-100 (IC50). The INH in the data set filed under Ovis aries [1] came to 2.75. For the same compound, the logD in data set [2] is 9.814.
Consider `COc1ccc(CNc2nc(NCCOC(=O)CCc3cn(CCC(=O)N[C@H]4CCc5cc(OC)c(OC)c(OC)c5-c5ccc(OC)c(=O)cc54)nn3)nc(NCc3ccc(OC)cc3)n2)cc1`, for which the IC50 with HBL-100 came to 2590 nM. Besides, in the data set filed under Ovis aries [1], the INH came out at 0.48. In data set [2], this compound returned a logD of 4.815.
In the same order, the values of `COc1ccc(CNc2nc(NCCOC(=O)CCCc3cn(CCCCCCCCCC(=O)N[C@H]4CCc5cc(OC)c(OC)c(OC)c5-c5ccc(OC)c(=O)cc54)nn3)nc(NCc3ccc(OC)cc3)n2)cc1` are 1010 nM, 3.4 and 8.738.
Take `COc1ccc(CNc2nc(NCc3ccc(OC)cc3)nc(NCc3cn(CCCCCCCCCC(=O)N[C@H]4CCc5cc(OC)c(OC)c(OC)c5-c5ccc(OC)c(=O)cc54)nn3)n2)cc1`: it took 699 nM to reach half-maximal inhibition in the data set with HBL-100 (IC50). Besides, the INH in the data set filed under Ovis aries [1] worked out at 0.99. Further, in data set [2], the logD stood at 8.465.
In turn, `COc1ccc(CNc2nc(NCCO)nc(NCc3ccc(OC)cc3)n2)cc1` displayed an IC50 with HBL-100 of 3140 nM. Further, the INH in the data set listed under Ovis aries [1] turned out to be 0.34.
`COc1ccc(CNc2nc(NCCOC(=O)COCCOCCOCCOCCOCCOCCOCCOCCOCCOCCOCC(=O)N[C@H]3CCc4cc(OC)c(OC)c(OC)c4-c4ccc(OC)c(=O)cc43)nc(NCc3ccc(OC)cc3)n2)cc1` gave an IC50 with HBL-100 of 2930 nM. Also, the INH in the data set filed under Ovis aries [1] was 3.44. The compound also displayed a logD in data set [2] of 2.568.
For `COc1ccc(CNc2nc(NCCOC(=O)CCCc3cn(CCCCCC(=O)N[C@H]4CCc5cc(OC)c(OC)c(OC)c5-c5ccc(OC)c(=O)cc54)nn3)nc(NCc3ccc(OC)cc3)n2)cc1` the same measures were 1860 nM, 0.48 and 6.367.
In the data set on HBL-100, `COc1ccc(CNc2nc(NCCOC(=O)CCCCCCCCc3cn(CCC(=O)N[C@H]4CCc5cc(OC)c(OC)c(OC)c5-c5ccc(OC)c(=O)cc54)nn3)nc(NCc3ccc(OC)cc3)n2)cc1` showed an IC50 of 687 nM. Besides, the inhibition result in the data set listed under Ovis aries [3] was “Active”. For the same compound, in the data set filed under Ovis aries [1], the INH was 0.71. Also, in data set [2], the logD came out at 7.612.
In the data set with HBL-100, `COc1ccc(CNc2nc(NCCOC(=O)CCCCc3cn(CCC(=O)N[C@H]4CCc5cc(OC)c(OC)c(OC)c5-c5ccc(OC)c(=O)cc54)nn3)nc(NCc3ccc(OC)cc3)n2)cc1` came in with an IC50 of 1620 nM. In the data set listed under Ovis aries [1], the INH amounted to 0.41. In data set [2], the logD was found to be 5.591.

Broadly, the IC50 is the concentration at which inhibition is half-maximal. For orientation: logD means the decadic logarithm of the distribution of all forms, ionised or not, between an organic phase and buffer at a given pH.
